Results: ChEMBL document CHEMBL3853360, “Combined Interactions with I1-, I2-Imidazoline Binding Sites and α2-Adrenoceptors To Manage Opioid Addiction” (ACS Med Chem Lett, 2016)
Blank lines part the entries; values can stand above or below the molecule they belong to. Calls of active or inactive are those of the source. The rule behind the calls is not given here.

What was measured:
[1] = species on record: Homo sapiens; assay: Selectivity ratio of agonist activity at I1 receptor imidazoline binding site (unknown origin) to agonist activity at alpha2-AR (unknown origin)
[2] = molecular target: T1, Alpha-2B adrenergic receptor (Homo sapiens, UniProt P18089); assay: Agonist activity at human alpha2b-AR expressed in CHO cells assessed as rate of acidification after 240 mins by cytosensor microphysiometric analysis; format: cell-based
T1 sequence (P18089 whole entry): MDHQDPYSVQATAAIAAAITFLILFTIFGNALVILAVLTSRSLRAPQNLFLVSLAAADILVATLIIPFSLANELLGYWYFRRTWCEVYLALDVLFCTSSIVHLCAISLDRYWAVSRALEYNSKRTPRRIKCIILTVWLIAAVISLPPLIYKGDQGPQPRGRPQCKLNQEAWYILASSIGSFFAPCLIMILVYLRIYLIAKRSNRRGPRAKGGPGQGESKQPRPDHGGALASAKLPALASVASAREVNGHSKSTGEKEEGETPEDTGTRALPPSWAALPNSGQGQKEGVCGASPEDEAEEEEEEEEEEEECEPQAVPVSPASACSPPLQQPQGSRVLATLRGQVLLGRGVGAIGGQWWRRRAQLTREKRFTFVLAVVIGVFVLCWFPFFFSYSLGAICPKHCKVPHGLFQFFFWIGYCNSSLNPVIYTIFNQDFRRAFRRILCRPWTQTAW
Method in brief: (§1)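 Functional assay in CHO cells stably expressing a single human α2-AR subtype (α2A, α2B or α2C), read on a Cytosensor microphysiometer. Outputs are pEC50, intrinsic activity and, for antagonism, pKb. Intrinsic activity is expressed as a fraction of the full agonist (−)-noradrenaline, set at 1. Values are mean ± SEM of 3–5 separate experiments.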

[3] = molecular target: T2, Alpha-2C adrenergic receptor (Homo sapiens, UniProt P18825); assay: Agonist activity at human alpha2c-AR expressed in CHO cells assessed as rate of acidification after 240 mins by cytosensor microphysiometric analysis; format: cell-based; method in brief: as §1
T2 sequence (P18825 whole entry): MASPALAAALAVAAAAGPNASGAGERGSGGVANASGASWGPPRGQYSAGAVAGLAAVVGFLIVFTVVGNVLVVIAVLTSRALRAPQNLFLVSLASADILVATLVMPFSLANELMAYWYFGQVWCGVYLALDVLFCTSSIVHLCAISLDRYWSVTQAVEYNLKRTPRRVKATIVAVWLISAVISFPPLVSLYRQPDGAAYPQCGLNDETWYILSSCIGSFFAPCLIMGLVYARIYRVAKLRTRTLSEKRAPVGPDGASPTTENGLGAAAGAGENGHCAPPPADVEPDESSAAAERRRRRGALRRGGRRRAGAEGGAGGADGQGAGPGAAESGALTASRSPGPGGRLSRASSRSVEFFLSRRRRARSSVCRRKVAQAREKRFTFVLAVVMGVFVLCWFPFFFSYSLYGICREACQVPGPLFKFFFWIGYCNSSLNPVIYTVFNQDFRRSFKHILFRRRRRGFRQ

[4] = molecular target: T3, Adrenergic receptor alpha-2 (Rattus norvegicus, UniProt P22086+P19328+P22909); assay: Displacement of [3H]-RX 821002 from alpha2-AR in Sprague-Dawley rat brain membranes after 30 mins by liquid scintillation counting; format: cell membranes, Membrane
T3 sequence (P22086 whole entry): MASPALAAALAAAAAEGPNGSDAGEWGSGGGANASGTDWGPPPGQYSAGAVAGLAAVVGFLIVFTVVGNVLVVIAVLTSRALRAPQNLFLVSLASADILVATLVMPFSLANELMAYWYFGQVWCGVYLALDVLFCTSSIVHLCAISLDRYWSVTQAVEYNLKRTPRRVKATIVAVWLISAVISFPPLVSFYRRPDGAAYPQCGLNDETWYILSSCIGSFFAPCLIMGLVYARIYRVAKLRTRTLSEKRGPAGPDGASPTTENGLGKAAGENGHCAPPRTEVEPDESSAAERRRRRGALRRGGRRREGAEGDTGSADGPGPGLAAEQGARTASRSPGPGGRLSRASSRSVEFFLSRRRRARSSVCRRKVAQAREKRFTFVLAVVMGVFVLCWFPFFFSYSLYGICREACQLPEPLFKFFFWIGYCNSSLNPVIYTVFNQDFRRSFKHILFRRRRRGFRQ
T3 sequence (P19328 whole entry): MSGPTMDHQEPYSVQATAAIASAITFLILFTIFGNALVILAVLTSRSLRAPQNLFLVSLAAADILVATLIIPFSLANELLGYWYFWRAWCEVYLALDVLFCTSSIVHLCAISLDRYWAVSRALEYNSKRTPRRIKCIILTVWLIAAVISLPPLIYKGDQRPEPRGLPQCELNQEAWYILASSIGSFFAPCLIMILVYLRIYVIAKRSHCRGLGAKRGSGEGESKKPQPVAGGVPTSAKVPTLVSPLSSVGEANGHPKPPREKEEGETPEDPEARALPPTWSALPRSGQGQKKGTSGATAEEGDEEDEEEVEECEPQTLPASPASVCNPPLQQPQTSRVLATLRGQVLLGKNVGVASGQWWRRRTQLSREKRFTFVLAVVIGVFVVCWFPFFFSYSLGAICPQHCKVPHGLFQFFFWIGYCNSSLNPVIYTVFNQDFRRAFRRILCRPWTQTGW
T3 sequence (P22909 whole entry): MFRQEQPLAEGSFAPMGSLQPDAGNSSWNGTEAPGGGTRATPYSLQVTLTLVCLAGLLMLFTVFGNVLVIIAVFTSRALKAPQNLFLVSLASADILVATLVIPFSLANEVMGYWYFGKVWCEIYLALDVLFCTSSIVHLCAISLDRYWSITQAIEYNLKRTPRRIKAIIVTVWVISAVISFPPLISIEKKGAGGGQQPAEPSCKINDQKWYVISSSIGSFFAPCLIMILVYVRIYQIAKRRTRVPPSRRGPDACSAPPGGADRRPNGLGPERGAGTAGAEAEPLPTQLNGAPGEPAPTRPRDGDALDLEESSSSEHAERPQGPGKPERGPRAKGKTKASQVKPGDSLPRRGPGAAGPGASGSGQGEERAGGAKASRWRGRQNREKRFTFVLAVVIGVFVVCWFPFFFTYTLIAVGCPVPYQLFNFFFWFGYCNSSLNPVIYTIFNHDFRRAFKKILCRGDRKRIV
Method in brief: (§2)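 Radioligand competition binding with pKi determined by displacement. I1 sites: [125I]-p-iodoclonidine on rat kidney membranes. I2 sites: [3H]-2-BFI on rat brain membranes. α2-ARs: [3H]-RX821002 on rat brain membranes.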

[5] = molecular target: Nischarin (Rattus norvegicus, UniProt Q4G017); assay: Displacement of [125I]-p-iodoclonidine from I1 receptor imidazoline binding site in Sprague-Dawley rat kidney cell membranes after 30 mins by liquid scintillation counting; method in brief: as §2
Chain of Nischarin (Q4G017 whole entry): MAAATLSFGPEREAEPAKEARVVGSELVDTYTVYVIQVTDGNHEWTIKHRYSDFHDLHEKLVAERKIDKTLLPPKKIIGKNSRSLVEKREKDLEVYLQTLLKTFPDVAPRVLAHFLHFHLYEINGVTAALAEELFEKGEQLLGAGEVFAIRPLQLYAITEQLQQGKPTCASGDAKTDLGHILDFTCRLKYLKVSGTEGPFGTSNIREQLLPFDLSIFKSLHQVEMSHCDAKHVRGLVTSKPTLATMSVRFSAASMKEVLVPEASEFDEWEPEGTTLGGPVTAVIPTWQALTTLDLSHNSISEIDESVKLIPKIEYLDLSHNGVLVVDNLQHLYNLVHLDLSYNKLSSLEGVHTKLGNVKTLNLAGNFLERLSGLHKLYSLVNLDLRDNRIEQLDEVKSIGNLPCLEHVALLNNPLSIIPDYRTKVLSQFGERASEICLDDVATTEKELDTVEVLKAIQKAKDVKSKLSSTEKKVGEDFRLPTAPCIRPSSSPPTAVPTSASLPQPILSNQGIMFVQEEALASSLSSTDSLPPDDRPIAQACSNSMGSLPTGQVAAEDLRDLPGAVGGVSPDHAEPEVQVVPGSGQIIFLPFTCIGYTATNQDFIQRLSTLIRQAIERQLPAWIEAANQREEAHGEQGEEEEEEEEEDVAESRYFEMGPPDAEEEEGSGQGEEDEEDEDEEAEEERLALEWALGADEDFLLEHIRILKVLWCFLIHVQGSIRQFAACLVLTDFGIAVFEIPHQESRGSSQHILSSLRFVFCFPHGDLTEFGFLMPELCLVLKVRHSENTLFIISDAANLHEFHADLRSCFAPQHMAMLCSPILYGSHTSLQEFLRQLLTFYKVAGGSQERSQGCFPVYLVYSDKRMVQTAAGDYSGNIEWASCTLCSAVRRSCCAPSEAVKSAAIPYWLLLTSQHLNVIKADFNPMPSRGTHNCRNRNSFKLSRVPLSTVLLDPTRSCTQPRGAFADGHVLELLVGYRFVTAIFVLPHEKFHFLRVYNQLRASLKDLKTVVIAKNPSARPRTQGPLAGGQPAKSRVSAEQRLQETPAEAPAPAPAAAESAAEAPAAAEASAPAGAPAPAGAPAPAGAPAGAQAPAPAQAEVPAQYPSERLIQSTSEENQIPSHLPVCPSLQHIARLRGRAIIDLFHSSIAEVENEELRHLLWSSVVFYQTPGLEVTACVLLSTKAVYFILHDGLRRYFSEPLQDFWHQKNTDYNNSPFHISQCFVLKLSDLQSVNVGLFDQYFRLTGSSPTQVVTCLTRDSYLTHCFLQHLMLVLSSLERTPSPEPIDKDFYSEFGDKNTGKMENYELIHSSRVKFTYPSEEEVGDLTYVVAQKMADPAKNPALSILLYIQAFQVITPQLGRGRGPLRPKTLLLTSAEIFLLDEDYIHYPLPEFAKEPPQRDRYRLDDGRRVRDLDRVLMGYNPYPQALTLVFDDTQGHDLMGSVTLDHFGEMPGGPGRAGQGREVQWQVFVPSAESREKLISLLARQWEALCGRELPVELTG

[6] = molecular target: T4, Alpha-2A adrenergic receptor (Homo sapiens, UniProt P08913); assay: Agonist activity at human alpha2a-AR expressed in CHO cells assessed as rate of acidification after 240 mins by cytosensor microphysiometric analysis; format: cell-based; method in brief: as §1
T4 sequence (P08913 whole entry): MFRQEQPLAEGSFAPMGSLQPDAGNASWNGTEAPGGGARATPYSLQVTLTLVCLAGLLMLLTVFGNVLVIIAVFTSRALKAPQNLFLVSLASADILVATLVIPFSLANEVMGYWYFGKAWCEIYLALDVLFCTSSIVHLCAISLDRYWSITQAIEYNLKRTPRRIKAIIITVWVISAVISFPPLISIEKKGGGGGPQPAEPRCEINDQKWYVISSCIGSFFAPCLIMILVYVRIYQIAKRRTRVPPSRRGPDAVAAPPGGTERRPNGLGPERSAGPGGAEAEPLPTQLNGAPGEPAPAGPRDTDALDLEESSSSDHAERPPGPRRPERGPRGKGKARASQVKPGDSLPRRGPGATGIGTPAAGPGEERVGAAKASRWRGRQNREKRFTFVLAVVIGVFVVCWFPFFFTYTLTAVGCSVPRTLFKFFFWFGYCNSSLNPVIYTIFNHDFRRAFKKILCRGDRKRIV

[7] = Displacement of [3H]-2-BFI from I2 receptor imidazoline binding site in Sprague-Dawley rat brain membranes after 30 mins by liquid scintillation counting; format: cell membranes, Membrane; method in brief: as §2
[8] = molecular target: T5, Alpha-2B adrenergic receptor (Homo sapiens) (UniProt P18089); assay: Agonist activity at human alpha2b-AR expressed in CHO cells assessed as rate of acidification after 240 mins by cytosensor microphysiometric analysis relative to (-)-noradrenaline; format: cell-based; method in brief: as §1
T5 sequence (whole entry): T1 sequence (P18089 whole entry)

[9] = molecular target: T6, Alpha-2C adrenergic receptor (Homo sapiens) (UniProt P18825); assay: Agonist activity at human alpha2c-AR expressed in CHO cells assessed as rate of acidification after 240 mins by cytosensor microphysiometric analysis relative to (-)-noradrenaline; format: cell-based; method in brief: as §1
T6 sequence (whole entry): T2 sequence (P18825 whole entry)

[10] = system: Mus musculus; assay: Reduction in morphine dependence acquisition in CD1 mouse assessed as inhibition of naloxone-precipitated teeth chattering frequency at 10 mg/kg, ip administered 15 mins prior to each morphine challenge relative to control; format: functional
Method in brief: (§3)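 Mice received i.p. test compound (5 or 10 mg/kg) 15 min before each of repeated morphine injections, with vehicle and morphine-only controls. Withdrawal was then precipitated with naloxone. Jumping frequency and somatic signs (rearing, forepaw tremor, teeth chattering; summed frequency) were scored and compared with the morphine group. Data are mean ± SEM of 6–10 animals.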

[11] = system: Mus musculus; assay: Reduction in morphine dependence acquisition in CD1 mouse assessed as inhibition of naloxone-precipitated forepaw tremor frequency at 5 mg/kg, ip administered 15 mins prior to each morphine challenge relative to control; format: functional; method in brief: as §3
[12] = system: Mus musculus; assay: Reduction in morphine dependence acquisition in CD1 mouse assessed as inhibition of naloxone-precipitated rearing frequency at 10 mg/kg, ip administered 15 mins prior to each morphine challenge relative to control; format: functional; method in brief: as §3
[13] = system: Mus musculus; assay: Reduction in morphine dependence acquisition in CD1 mouse assessed as inhibition of naloxone-precipitated jumping at 10 mg/kg, ip administered 15 mins prior to each morphine challenge; format: functional, organism-based
Method in brief: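 Acquisition protocol in mice given repeated morphine. Test drug at 5 or 10 mg/kg i.p. was given 15 min before each morphine injection. Withdrawal was then precipitated with naloxone and jumping frequency counted. Data are mean ± SEM of 6–10 animals, compared with the morphine group.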

[14] = system: Mus musculus; assay: Reduction in morphine dependence acquisition in CD1 mouse assessed as inhibition of naloxone-precipitated teeth chattering frequency at 5 mg/kg, ip administered 15 mins prior to each morphine challenge relative to control; format: functional; method in brief: as §3
[15] = Reduction in morphine dependence expression in CD1 mouse assessed as inhibition of naloxone-precipitated forepaw tremor frequency at 10 mg/kg, ip administered acutely 15 mins prior to naloxone challenge relative to control; format: functional, organism-based
[16] = Reduction in morphine dependence expression in CD1 mouse assessed as inhibition of naloxone-precipitated forepaw tremor frequency at 5 mg/kg, ip administered acutely 15 mins prior to naloxone challenge relative to control; format: functional, organism-based
[17] = Reduction in morphine dependence expression in CD1 mouse assessed as inhibition of naloxone-precipitated rearing frequency at 5 mg/kg, ip administered acutely 15 mins prior to naloxone challenge relative to control; format: functional, organism-based
[18] = system: Mus musculus; assay: Reduction in morphine dependence acquisition in CD1 mouse assessed as inhibition of naloxone-precipitated rearing frequency at 5 mg/kg, ip administered 15 mins prior to each morphine challenge relative to control; format: functional; method in brief: as §3
[19] = system: Mus musculus; assay: Reduction in morphine dependence acquisition in CD1 mouse assessed as inhibition of naloxone-precipitated forepaw tremor frequency at 10 mg/kg, ip administered 15 mins prior to each morphine challenge relative to control; format: functional; method in brief: as §3
[20] = Reduction in morphine dependence expression in CD1 mouse assessed as inhibition of naloxone-precipitated teeth chattering frequency at 10 mg/kg, ip administered acutely 15 mins prior to naloxone challenge relative to control; format: functional, organism-based
[21] = Reduction in morphine dependence expression in CD1 mouse assessed as inhibition of naloxone-precipitated teeth chattering frequency at 5 mg/kg, ip administered acutely 15 mins prior to naloxone challenge relative to control; format: functional, organism-based
[22] = Reduction in morphine dependence expression in CD1 mouse assessed as inhibition of naloxone-precipitated jumping at 10 mg/kg, ip administered acutely 15 mins prior to naloxone challenge relative to control; format: functional, organism-based
[23] = Reduction in morphine dependence expression in CD1 mouse assessed as inhibition of naloxone-precipitated rearing frequency at 10 mg/kg, ip administered acutely 15 mins prior to naloxone challenge relative to control; format: functional, organism-based

Selectivity ratio [1]: 4
SMILES: Clc1cccc(Cl)c1NC1=NCCN1

EC50 [2]: 955 nM | EC50 [3]: 148 nM | pKi [4]: 6.75 | Ki [5]: 1.41 nM | EC50 [6]: 63.1 nM | pKi [7]: 6.1 | Intrinsic activity [8]: 0.5 | Intrinsic activity [9]: 0.8
SMILES: c1ccc(-c2ccccc2NCC2=NCCN2)cc1

SMILES: Cc1ccccc1/C=C/C1=NCCN1
inhibition in vivo at 10 mg/kg [10]: 46% | inhibition in vivo at 5 mg/kg [11]: 34% | pKi [4]: < 6 | inhibition in vivo at 10 mg/kg [12]: 46% | inhibition [13]: Active | inhibition in vivo at 5 mg/kg [14]: 34% | Ki [5]: 17.8 nM | inhibition [15]: 50% | inhibition [16]: 50% | inhibition [17]: 50% | inhibition in vivo at 5 mg/kg [18]: 34% | inhibition in vivo at 10 mg/kg [19]: 46% | inhibition [20]: 50% | inhibition [21]: 50% | inhibition [22]: 90% | pKi [7]: 9.11 | inhibition [23]: 50%
